The values that follow come from ChEMBL document CHEMBL1147076, “Antitumor activity of MLN8054, an orally active small-molecule inhibitor of Aurora A kinase” (Proc Natl Acad Sci U S A, 2007).

Series [1] has as its target Serine/threonine-protein kinase Sgk2 (Homo sapiens) (UniProt Q9HBY8). In words: Activity of human SGK2 kinase at 1 uM. The procedure, abridged: (§1)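 Single-point screen in a 226-kinase panel run by an outside service. Test compound at 1 μM with ATP at 10 μM in every assay. Other assay conditions are not given.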
Series [2] addresses Protein kinase C alpha type (Homo sapiens) (UniProt P17252). In words: Activity of human PKCalpha kinase at 1 uM. The procedure, abridged: as §1
The target in series [3] is Ephrin type-B receptor 1 (Homo sapiens) (UniProt P54762). In words: Activity of human EphB1 kinase at 1 uM. The procedure, abridged: (§2)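 Single-point kinase profiling: each kinase in a 226-kinase panel tested with compound at 1 μM and ATP at 10 μM in every assay, run by an external screening service.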
Series [4] in a line: Plasma concentration in human HCT116 cells xenografted in mouse at 30 mg/kg, po after 24 hrs. Type of series: ADME, organism-based, HCT-116. Also noted: dose 30 mg/kg, route oral. A general note: A xenograft is tissue or cells of one species grown in another, often human tumour cells in immunodeficient mice.
Series [5] deals with PC-3. The series is described as follows: Increase in mitotis in human PC3 cells assessed as mitotic cell count after 24 hrs. In kind it is functional. The procedure, abridged: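 Cultured cells were exposed to drug for 24 h and stained with MPM2 (mitotic marker) and Hoechst. Cells were imaged on a high-content imaging system, and the percentage of Hoechst-stained cells positive for MPM2 was calculated.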

Series [6] relates to PC-3. The series is described as follows: Cell cycle arrest in human PC3 cells by accumulation at >4N phase at 1 uM after 24 hrs by flow cytometry relative to control. Type of series: functional. On the technique in general: A flow cytometer gives signals particle by particle.
Series [7] deals with Mus musculus. In words: Toxicity in human PC3 cells xenografted into athymic nude NCR nu/nu mouse assessed as decrease in body weight at 30 mg/kg, BID after 21 days. Type of series: organism-based, PC-3. More on the design: dose 30 mg/kg; scale not given: the % may be the effect or the level left. The conditions noted are these: in vivo, 504 h. The procedure, abridged:
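Male athymic nude NCR nu/nu mice were given PC-3 cells (2 × 10^6) s.c. in the right flank. Drug in 10% hydroxypropyl-β-cyclodextrin/5% sodium bicarbonate was given orally twice daily for 21 days. Average loss of initial body weight was recorded on day 21 of treatment.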

Series [8] addresses Homeodomain-interacting protein kinase 3 (Homo sapiens) (UniProt Q9H422). In words: Activity of human HIPK3 kinase at 1 uM.
For series [9], the target named is Tyrosine-protein kinase CSK (Homo sapiens) (UniProt P41240). The series is described as follows: Activity of human CSK kinase at 1 uM. The procedure, abridged:
as §2

Series [10] deals with PC-3. The series is described as follows: Cell cycle arrest in human PC3 cells by accumulation at G2/M phase at 1 uM after 48 hrs by flow cytometry relative to control. Type of series: functional. The procedure, abridged: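 DNA content profiles by flow cytometry of PC-3 prostate tumor cells exposed to drug diluted in DMSO for 24 or 48 h. Phase distribution was compared with DMSO-treated control cells.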

For series [11], the target named is Tyrosine-protein kinase ZAP-70 (Homo sapiens) (UniProt P43403). The series is described as follows: Activity of human ZAP70 kinase at 1 uM. The procedure, abridged: as §1
In series [12] the target is Tyrosine-protein kinase Lyn (Homo sapiens) (UniProt P07948). In words: Activity of human Lyn kinase at 1 uM. The procedure, abridged:
as §2

Series [13] has as its target G protein-coupled receptor kinase 6 (Homo sapiens) (UniProt P43250). In words: Activity of human GRK6 kinase at 1 uM.
Series [14] deals with Serine/threonine-protein kinase PAK 4 (Homo sapiens) (UniProt O96013). In words: Activity of human PAK4 kinase at 1 uM. The procedure, abridged:
as §1

Series [15] has as its target Interleukin-1 receptor-associated kinase 1 (Homo sapiens) (UniProt P51617). The series is described as follows: Activity of human IRAK1 kinase at 1 uM.
In series [16] the target is Tyrosine-protein kinase receptor UFO (Homo sapiens) (UniProt P30530). The series is described as follows: Activity of human Axl kinase at 1 uM. The procedure, abridged:
as §2

Series [17] concerns PC-3. In words: Antitumor activity against human PC3 cells xenografted into athymic nude NCR nu/nu mouse at 10 mg/kg, po BID after 21 days relative to control. In kind it is functional. The procedure, abridged:
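Oral dosing for 21 days in 10% hydroxypropyl-β-cyclodextrin/5% sodium bicarbonate. Caliper volumes, L × W2 × 0.5. TGI = (Δcontrol − Δtreated average volume) × 100/Δcontrol.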

The nature of series [18]: Inhibition of PKA by radioactive flashplate assay.
Series [19] addresses Serine/threonine-protein kinase Nek3 (Homo sapiens) (UniProt P51956). The series is described as follows: Activity of human NEK3 kinase at 1 uM. The procedure, abridged: as §1
For series [20], the target named is Serine/threonine-protein kinase BRSK2 (Homo sapiens) (UniProt Q8IWQ3). The series is described as follows: Activity of human BrSK2 kinase at 1 uM.
Sequence of Serine/threonine-protein kinase BRSK2 (Homo sapiens) (Q8IWQ3 whole entry): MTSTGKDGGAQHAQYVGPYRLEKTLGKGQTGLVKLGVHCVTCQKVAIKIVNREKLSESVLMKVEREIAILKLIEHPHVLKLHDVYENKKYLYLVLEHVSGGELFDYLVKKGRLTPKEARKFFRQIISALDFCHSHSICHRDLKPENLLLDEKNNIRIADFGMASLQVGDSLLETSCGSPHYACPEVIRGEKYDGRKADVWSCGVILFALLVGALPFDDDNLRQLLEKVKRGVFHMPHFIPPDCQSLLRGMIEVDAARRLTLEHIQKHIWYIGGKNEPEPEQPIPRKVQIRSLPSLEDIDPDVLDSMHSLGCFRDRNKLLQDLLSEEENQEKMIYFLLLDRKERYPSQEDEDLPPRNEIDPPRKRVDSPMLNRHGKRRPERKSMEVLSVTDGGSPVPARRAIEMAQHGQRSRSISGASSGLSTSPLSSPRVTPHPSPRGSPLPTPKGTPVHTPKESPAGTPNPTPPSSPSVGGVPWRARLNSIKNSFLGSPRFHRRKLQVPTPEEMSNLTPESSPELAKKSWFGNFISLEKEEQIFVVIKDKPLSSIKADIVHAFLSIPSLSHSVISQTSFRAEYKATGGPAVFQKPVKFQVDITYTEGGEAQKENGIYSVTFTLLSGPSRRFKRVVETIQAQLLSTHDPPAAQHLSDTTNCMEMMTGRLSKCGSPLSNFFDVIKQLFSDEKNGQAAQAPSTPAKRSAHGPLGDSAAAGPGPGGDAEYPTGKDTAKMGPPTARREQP
Series [21] has as its target Protein kinase C beta type (Homo sapiens) (UniProt P05771). The series is described as follows: Activity of human PKC-beta-1 kinase at 1 uM. The procedure, abridged:
as §1

Structures are written as SMILES.

Sequence of G protein-coupled receptor kinase 6 (Homo sapiens) (P43250 whole entry, looked up): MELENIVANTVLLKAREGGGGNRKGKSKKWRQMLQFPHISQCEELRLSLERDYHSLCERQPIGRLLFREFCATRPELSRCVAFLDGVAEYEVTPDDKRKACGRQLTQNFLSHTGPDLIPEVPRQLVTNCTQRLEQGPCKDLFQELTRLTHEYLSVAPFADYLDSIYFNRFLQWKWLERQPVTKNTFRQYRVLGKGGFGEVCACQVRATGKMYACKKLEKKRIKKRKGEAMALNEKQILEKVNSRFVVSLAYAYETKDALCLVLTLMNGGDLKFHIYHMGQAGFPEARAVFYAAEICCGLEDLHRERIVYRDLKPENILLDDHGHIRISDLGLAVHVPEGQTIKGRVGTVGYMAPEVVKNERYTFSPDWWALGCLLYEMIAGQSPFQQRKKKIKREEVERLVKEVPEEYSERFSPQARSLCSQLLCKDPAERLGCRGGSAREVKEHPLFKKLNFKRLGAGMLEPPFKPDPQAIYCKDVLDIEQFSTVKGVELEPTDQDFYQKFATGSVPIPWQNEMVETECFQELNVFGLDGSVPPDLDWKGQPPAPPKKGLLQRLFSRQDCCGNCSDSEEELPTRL
Sequence of Tyrosine-protein kinase receptor UFO (Homo sapiens) (P30530 whole entry): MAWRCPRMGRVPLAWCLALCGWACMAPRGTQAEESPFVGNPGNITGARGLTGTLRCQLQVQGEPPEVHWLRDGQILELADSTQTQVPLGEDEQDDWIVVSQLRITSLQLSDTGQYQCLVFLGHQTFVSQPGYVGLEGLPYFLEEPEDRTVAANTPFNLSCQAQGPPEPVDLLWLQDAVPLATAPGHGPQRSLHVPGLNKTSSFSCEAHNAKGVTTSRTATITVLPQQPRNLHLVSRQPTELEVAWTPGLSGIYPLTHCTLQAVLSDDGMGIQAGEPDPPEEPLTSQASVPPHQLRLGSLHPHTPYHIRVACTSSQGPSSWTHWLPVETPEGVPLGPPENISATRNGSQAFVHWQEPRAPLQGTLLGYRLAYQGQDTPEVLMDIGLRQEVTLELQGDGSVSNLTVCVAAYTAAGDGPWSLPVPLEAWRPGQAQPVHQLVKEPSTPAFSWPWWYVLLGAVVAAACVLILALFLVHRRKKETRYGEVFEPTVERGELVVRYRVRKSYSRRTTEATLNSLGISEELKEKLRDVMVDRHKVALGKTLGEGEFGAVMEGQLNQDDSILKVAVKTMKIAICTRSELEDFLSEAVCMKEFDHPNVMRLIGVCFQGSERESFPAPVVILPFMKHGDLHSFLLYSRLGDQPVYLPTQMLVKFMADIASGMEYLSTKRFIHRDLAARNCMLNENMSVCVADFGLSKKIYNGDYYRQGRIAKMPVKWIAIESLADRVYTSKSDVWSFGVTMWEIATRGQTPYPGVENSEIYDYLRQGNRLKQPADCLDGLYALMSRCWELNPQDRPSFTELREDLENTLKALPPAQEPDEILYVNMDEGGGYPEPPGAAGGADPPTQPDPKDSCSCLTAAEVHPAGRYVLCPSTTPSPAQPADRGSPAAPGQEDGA
Sequence of Tyrosine-protein kinase Lyn (Homo sapiens) (P07948 2-512 limits assumed): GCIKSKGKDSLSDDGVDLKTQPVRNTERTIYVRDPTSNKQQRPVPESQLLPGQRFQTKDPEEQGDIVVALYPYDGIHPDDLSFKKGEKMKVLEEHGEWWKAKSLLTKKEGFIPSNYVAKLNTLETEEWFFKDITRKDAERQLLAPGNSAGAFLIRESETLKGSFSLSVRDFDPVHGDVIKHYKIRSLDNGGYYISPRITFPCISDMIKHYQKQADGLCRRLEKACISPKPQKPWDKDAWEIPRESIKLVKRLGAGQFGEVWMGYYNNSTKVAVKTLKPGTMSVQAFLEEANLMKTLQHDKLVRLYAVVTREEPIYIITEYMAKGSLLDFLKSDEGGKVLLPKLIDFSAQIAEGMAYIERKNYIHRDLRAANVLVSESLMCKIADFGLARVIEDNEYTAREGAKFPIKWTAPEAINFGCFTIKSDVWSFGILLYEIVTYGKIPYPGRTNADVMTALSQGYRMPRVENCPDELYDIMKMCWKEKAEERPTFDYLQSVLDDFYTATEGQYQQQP
Sequence of Serine/threonine-protein kinase Sgk2 (Homo sapiens) (Q9HBY8 whole entry): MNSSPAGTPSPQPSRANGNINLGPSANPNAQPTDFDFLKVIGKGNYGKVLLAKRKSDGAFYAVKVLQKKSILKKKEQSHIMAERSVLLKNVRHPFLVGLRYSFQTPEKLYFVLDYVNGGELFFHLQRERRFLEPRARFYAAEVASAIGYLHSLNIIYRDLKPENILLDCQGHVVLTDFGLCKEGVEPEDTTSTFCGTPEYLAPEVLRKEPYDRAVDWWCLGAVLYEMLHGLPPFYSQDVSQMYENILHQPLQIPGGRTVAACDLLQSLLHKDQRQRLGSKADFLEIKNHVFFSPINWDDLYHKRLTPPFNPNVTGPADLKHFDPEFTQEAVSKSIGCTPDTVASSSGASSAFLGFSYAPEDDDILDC
Sequence of Tyrosine-protein kinase CSK (Homo sapiens) (P41240 2-450 limits assumed): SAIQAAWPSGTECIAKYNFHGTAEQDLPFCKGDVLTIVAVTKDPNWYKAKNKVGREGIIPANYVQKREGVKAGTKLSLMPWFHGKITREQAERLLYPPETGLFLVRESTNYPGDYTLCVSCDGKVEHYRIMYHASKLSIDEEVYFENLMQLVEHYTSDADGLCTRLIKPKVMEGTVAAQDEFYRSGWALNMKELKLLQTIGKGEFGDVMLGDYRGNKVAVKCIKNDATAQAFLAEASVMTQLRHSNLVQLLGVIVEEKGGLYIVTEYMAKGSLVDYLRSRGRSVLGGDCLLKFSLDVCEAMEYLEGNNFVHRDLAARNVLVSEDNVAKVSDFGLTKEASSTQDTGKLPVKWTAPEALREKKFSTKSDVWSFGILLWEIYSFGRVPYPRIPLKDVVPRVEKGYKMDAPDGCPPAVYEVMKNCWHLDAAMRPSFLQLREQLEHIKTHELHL
Sequence of Serine/threonine-protein kinase Nek3 (Homo sapiens) (P51956 whole entry): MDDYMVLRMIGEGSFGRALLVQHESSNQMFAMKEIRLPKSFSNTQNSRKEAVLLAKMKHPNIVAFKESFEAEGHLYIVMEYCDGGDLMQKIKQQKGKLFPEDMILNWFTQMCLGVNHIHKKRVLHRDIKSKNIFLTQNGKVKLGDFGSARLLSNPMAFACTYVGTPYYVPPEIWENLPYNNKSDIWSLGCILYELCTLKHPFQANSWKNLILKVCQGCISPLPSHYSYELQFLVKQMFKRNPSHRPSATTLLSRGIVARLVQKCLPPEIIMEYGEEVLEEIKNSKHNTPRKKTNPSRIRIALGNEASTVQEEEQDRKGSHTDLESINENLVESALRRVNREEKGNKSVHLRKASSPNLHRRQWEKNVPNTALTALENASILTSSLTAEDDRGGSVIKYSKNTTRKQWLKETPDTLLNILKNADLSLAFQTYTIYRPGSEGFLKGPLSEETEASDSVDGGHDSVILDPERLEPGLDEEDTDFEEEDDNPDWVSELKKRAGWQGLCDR

For `O=C(O)c1ccc(Nc2ncc3c(n2)-c2ccc(Cl)cc2C(c2c(F)cccc2F)=NC3)cc1` [MLN-8054], the Activity worked out at 100% in series [1]; 108% in [2]; 35% in series [3]; 12% in [5]; 3.7% in series [6]; 5.4% in [7]. For the same compound, the Activity in series [8] is 111%; in series [9] it was 105%; in [10], 59.8%; in series [11] it was 96%; in series [12], 46%; in series [13], 110%. Further, the Activity in series [14] worked out at 96%; in series [15], 110%; in series [16] it was 41%; in series [17] it was 73%; in series [19] it was 95%; in series [20], 99%. This compound gave an Activity in [21] of 98%. Further, the concentration at 24 h in [4] amounted to 0.4 µM. In addition, the IC50 in [18] came to 19 µM.

What is called IC50 is the concentration needed to halve the response being measured.
